Data published in ChEMBL document CHEMBL5724801, “EUbOPEN Chemogenomics Library - Multiplex” (2024).
“And” between values parts separate entries of the source, which are not always exact repeats. Equal values may be shown once.

System: Fibroblast
Experiment: Multiplex assay against human fibroblast
Format: toxicity, cell-based
Method in brief: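 Compound was added to live cells that had been stained at seeding with Hoechst33342, BioTracker Green Microtubule Cytoskeleton Dye, MitoTracker Red and Annexin V Alexa Fluor 680, and imaging followed on a CQ1 microscope at 37°C and 5% CO2. CellPathfinder machine-learning gating divided cells into Hoechst high-intensity objects or normal cells, normal cells into healthy, pyknosed or fragmented nuclei, and pyknosed cells into mitotic or apoptotic. Tubulin, mitochondrial-mass and membrane-permeability phenotypes are per cents of healthy-nucleus cells.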

[1] = 12 h, 1 µM, compound concentration 1 uM
[2] = 12 h, 10 µM, compound concentration 10 uM
[3] = 24 h, 1 µM, compound concentration 1 uM
[4] = 24 h, 10 µM, compound concentration 10 uM
[5] = 48 h, 1 µM, compound concentration 1 uM
[6] = 48 h, 10 µM, compound concentration 10 uM

Structure (SMILES): Cl.NCCc1ccc(O)c(O)c1 [DOPAMINE HYDROCHLORIDE]
- Population Apoptotic (%) [1]: 42% and 44%
- Population Fragmented Nuclei (%) [1]: 13% and 34%
- Population Healthy Nuclei (%) [1]: 63% and 40%
- Population Hoechst High Intensity Objects (%) [1]: 1%
- Population Membrane Permeable-Phenotype (%) [1]: 0% and 4%
- Population Mitochondria Different-Phenotype (%) [1]: 1% and 6%
- Population Mitotic Cells (%) [1]: 57% and 55%
- Population Normal (%) [1]: 98%
- Population Pyknosed Nuclei (%) [1]: 23% and 24%
- Population Tubulin-Different-Phenotype (%) [1]: 34% and 45%
- Total Cell Count [1]: 115 and 152
- Population Apoptotic (%) [2]: 56% and 41%
- Population Fragmented Nuclei (%) [2]: 14% and 35%
- Population Healthy Nuclei (%) [2]: 62% and 40%
- Population Hoechst High Intensity Objects (%) [2]: 3% and 4%
- Population Membrane Permeable-Phenotype (%) [2]: 0% and 6%
- Population Mitochondria Different-Phenotype (%) [2]: 3% and 6%
- Population Mitotic Cells (%) [2]: 43% and 58%
- Population Normal (%) [2]: 96% and 95%
- Population Pyknosed Nuclei (%) [2]: 23%
- Total Cell Count [2]: 135 and 127
- Population Apoptotic (%) [3]: 55% and 51%
- Population Fragmented Nuclei (%) [3]: 14% and 34%
- Population Healthy Nuclei (%) [3]: 69% and 47%
- Population Hoechst High Intensity Objects (%) [3]: 0% and 2%
- Population Membrane Permeable-Phenotype (%) [3]: 1% and 7%
- Population Mitochondria Different-Phenotype (%) [3]: 1% and 0%
- Population Mitotic Cells (%) [3]: 44% and 48%
- Population Normal (%) [3]: 99% and 97%
- Population Pyknosed Nuclei (%) [3]: 16% and 18%
- Population Tubulin-Different-Phenotype (%) [3]: 31% and 37%
- Total Cell Count [3]: 112 and 150
- Population Apoptotic (%) [4]: 55% and 47%
- Population Fragmented Nuclei (%) [4]: 16% and 37%
- Population Healthy Nuclei (%) [4]: 69% and 46%
- Population Hoechst High Intensity Objects (%) [4]: 2% and 3%
- Population Membrane Permeable-Phenotype (%) [4]: 1% and 3%
- Population Mitochondria Different-Phenotype (%) [4]: 5% and 7%
- Population Mitotic Cells (%) [4]: 44% and 52%
- Population Normal (%) [4]: 97% and 96%
- Population Pyknosed Nuclei (%) [4]: 13% and 15%
- Population Tubulin-Different-Phenotype (%) [4]: 22% and 56%
- Total Cell Count [4]: 136 and 126
- Population Apoptotic (%) [5]: 36% and 38%
- Population Fragmented Nuclei (%) [5]: 22% and 33%
- Population Healthy Nuclei (%) [5]: 66% and 52%
- Population Hoechst High Intensity Objects (%) [5]: 6%
- Population Membrane Permeable-Phenotype (%) [5]: 1% and 5%
- Population Mitochondria Different-Phenotype (%) [5]: 2% and 3%
- Population Mitotic Cells (%) [5]: 63% and 61%
- Population Normal (%) [5]: 93%
- Population Pyknosed Nuclei (%) [5]: 10% and 14%
- Population Tubulin-Different-Phenotype (%) [5]: 28% and 43%
- Total Cell Count [5]: 110 and 159
- Population Apoptotic (%) [6]: 87% and 90%
- Population Fragmented Nuclei (%) [6]: 21% and 31%
- Population Healthy Nuclei (%) [6]: 66% and 60%
- Population Hoechst High Intensity Objects (%) [6]: 4% and 0%
- Population Membrane Permeable-Phenotype (%) [6]: 0% and 7%
- Population Mitochondria Different-Phenotype (%) [6]: 4%
- Population Mitotic Cells (%) [6]: 12% and 10%
- Population Normal (%) [6]: 95% and 99%
- Population Pyknosed Nuclei (%) [6]: 11% and 8%
- Population Tubulin-Different-Phenotype (%) [6]: 25% and 56%
- Total Cell Count [6]: 141 and 116
